For 30 compounds, activation, potentiation and outcome results are on record in PubChem BioAssay.

A short description of assay [1]: thallium flux activation in parental CHO cells, counter-screen for KCNQ1 potentiator project (AID 493006;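 active = duplicate-averaged activation above buffer control mean plus 5 SD of those controls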). The note with it: parental CHO-K1 cells, FluxOR thallium flux, at 10 µM; hits give high values. The procedure, abridged:
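Assay system: Untransfected host CHO-K1 cells with FluxOR thallium dye | Probe or stimulus: Potassium/thallium depolarization pulse | Schedule: Overnight 37 °C plating, 90 min RT dye, 20 min compound | Detection: Kinetic thallium-flux fluorescence | Read-out: Max-minus-min fluorescence over baseline, percent of buffer-to-R-L3 span | Benchmarks: Low control buffer, high control R-L3 activator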
Background: The purpose of a counterscreen is to sort out artefacts and off-target activity.

For assay [2], the target named is Potassium voltage-gated channel subfamily KQT member 1 (Homo sapiens) (UniProt P51787). The experiment in a line: KCNQ1 potassium channel potentiators, confirmation, FluxOR thallium flux, CHO cells, duplicates (AID 493007;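 active = potentiation averaged over duplicate wells exceeding buffer-only control mean by more than 3 SD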;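 as to outcome: cells depolarized by a potassium plus thallium sulfate stimulus after compound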). The note with it: KCNQ1 cell line, FluxOR thallium flux fluorescence, at 10 µM; hits give high values, % of reference activator effect, buffer zero. The procedure, abridged: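 Material: KCNQ1-expressing CHO cell line; Incubation: FluxOR dye loading 90 min, compound exposure 20 min, room temperature; Detection: FluxOR Tl+ flux fluorescence, 10 s baseline plus 110 s recording; Read-out: percent activation between buffer and R-L3 responses; Control set: buffer-only wells as 0% and R-L3 activator as 100%; Replication: duplicate wells per compound.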

The target in assay [3] is Potassium voltage-gated channel subfamily KQT member 2 (Rattus norvegicus) (UniProt O88943). The experiment in a line: rat KCNQ2 channel potentiation, selectivity assay for KCNQ1 potentiator project, KCNQ2-CHO-K1 cells (AID 493009).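 Also: assay conditions were tuned for KCNQ1 rather than KCNQ2 modulators; signal is max minus min fluorescence divided by baseline after thallium stimulus.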 The note with it: FluxOR thallium flux fluorescence, at 10 µM; hits give high values, scaled: buffer 0, activator control 100.
Assay [4] has as its target Potassium voltage-gated channel subfamily KQT member 1 (Homo sapiens) (UniProt P51787). The experiment in a line: KCNQ1 channel current potentiators, confirmation, orthogonal assay for KCNQ1 potentiator project, IonWorks patch clamp, KCNQ1-CHO cells (AID 493184;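 active = current rise at least 3 SD above the untreated control mean in each of two repeat wells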). The note with it: automated patch clamp current, at 10 µM; hits give high values. The essentials:
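assay system = KCNQ1-expressing CHO cells | medium = external bath solution at pH 7.4 | probe or stimulus = 2,000 ms depolarization, -90 to +40 mV | compound dosing = 10 µM final, single point | measured by = automated voltage clamp, amphotericin B perforated patch | measure = percent current increase versus pre-compound level | replication = duplicates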
For orientation: Patch clamp records ionic current or voltage across a cell membrane.

Activity calls are given as the source filed them.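 The calls were made as follows, unless noted: active = mean duplicate potentiation above the buffer control mean plus 5 SD of buffer wells; inactive = the rest.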

Chain of Potassium voltage-gated channel subfamily KQT member 2 (Rattus norvegicus) (O88943 whole entry, looked up): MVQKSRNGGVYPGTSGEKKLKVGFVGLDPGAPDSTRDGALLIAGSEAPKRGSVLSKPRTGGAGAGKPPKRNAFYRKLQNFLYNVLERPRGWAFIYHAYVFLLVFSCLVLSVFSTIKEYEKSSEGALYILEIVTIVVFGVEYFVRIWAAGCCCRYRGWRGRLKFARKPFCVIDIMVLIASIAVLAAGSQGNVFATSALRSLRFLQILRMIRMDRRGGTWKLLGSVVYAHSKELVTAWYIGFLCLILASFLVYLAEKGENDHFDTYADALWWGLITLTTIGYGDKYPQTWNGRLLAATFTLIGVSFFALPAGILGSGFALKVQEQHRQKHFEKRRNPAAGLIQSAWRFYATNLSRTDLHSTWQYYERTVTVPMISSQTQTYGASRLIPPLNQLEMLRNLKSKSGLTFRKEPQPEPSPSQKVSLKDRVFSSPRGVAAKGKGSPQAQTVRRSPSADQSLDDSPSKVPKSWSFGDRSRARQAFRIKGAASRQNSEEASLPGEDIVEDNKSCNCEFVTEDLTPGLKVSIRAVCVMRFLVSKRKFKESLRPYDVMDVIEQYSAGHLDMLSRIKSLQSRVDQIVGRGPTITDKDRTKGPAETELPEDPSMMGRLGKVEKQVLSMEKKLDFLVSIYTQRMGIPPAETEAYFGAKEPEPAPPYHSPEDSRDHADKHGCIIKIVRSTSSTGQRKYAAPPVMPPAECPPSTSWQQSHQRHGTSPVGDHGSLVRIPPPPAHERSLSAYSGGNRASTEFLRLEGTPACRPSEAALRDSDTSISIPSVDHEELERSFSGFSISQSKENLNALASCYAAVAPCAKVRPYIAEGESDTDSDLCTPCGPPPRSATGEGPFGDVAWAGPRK
Chain of Potassium voltage-gated channel subfamily KQT member 1 (Homo sapiens) (P51787 whole entry, looked up): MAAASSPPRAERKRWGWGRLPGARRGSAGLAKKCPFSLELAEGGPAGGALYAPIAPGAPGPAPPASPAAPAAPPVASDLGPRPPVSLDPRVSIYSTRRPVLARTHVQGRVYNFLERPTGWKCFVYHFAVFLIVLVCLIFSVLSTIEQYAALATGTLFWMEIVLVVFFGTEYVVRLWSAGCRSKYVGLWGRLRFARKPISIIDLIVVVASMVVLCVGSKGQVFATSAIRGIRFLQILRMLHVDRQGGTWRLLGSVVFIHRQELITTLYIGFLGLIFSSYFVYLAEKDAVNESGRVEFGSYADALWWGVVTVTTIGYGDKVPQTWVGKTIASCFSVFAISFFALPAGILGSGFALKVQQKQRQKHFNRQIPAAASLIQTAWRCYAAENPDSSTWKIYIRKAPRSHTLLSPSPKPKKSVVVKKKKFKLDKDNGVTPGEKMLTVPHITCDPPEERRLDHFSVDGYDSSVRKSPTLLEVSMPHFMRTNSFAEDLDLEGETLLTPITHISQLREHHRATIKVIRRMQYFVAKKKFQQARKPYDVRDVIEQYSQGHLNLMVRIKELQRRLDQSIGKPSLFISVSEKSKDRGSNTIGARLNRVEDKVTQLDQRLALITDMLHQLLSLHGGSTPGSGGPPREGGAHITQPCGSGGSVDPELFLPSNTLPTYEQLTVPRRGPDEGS

For `COc1cccc2sc(Nc3nnc(-c4ccc(F)cc4)o3)nc12`, the activation in assay [1] is 394% (active). In addition, the potentiation was 202% (active) in assay [2] and 521% (active) in assay [3]. Also, the result in assay [4] was inactive.

Regarding `COc1cccc(C=NCC(C)N=Cc2cccc(OC)c2O)c1O` (stereo not given), the result in assay [1], in assay [2], in assay [3] and in assay [4] was inactive.

Regarding `N#C/C(=C\c1ccc(-c2ccccc2Cl)o1)C(=O)Nc1nc2ccccc2s1`, the outcome in assay [1], in assay [2], in assay [3] and in assay [4] was inactive.

Turning to `CN(C)CC(CCCCC(CN(C)C)C(=O)c1ccccc1)C(=O)c1ccccc1` (stereo not given), the outcome in assay [1], in assay [2], in assay [3] and in assay [4] was inactive.

Regarding `O=C(NC(=S)N1CCN(Cc2ccc3c(c2)OCO3)CC1)c1ccc(Cl)cc1`, in assay [1], the activation is 260% (active). Moreover, the results for the potentiation in assay [2] and in assay [3] were 86% (active) and 298% (active), respectively. Moreover, the outcome in assay [4] was inactive.

Regarding `CC(C)(C)C1C/C(=C/c2ccccn2)C(=O)/C(=C/c2ccccn2)C1` (stereo not given), the outcome in assay [1], in assay [2], in assay [3] and in assay [4] was inactive.

For `O=C(NC(=S)Nc1ccccc1N1CCOCC1)c1ccc(-c2ccccc2F)o1`, in assay [1], the activation is 147% (active). The figures for the potentiation in assay [2] and in assay [3] were 51.5% (active) and 182% (active), respectively. Also, the result in assay [4] was inactive.

For `Cc1ccccc1C([O-])=Nc1ccc[n+](-c2nc3ccccc3nc2NS(=O)(=O)c2ccccc2)c1`, the result in assay [1], in assay [2], in assay [3] and in assay [4] was inactive.

In the case of `COc1ccccc1OCCc1nnc(N)s1`, the result in assay [1], in assay [2], in assay [3] and in assay [4] was inactive.

On to `Cc1ccc(CSc2nc3ccccc3c(=O)n2CCCC(=O)NCc2ccco2)cc1`, for which the result in assay [1], in assay [2], in assay [3] and in assay [4] was inactive.

For the compound `Fc1ccccc1/C=N/NC(=S)Nc1ccc(Cl)cc1Cl`, the outcome in assay [1], in assay [3] and in assay [4] was inactive. The potentiation in assay [2] was 66.5% (active).

As for `Cc1cccc(C(=O)Oc2csc(=S)n2C(=O)c2cccc(C)c2)c1`, the activation in assay [1] was 139% (active). Also, the potentiation in assay [2] was 27% (active); in assay [3], 158% (active). Also, the outcome in assay [4] was inactive.

With `Cn1c(O)c(N=Nc2nc(-c3ccccc3)cs2)c2ccccc21`, the activation in assay [1] is 510% (active). In addition, the potentiation was 385% (active) in assay [2] and 677% (active) in assay [3]. Moreover, the outcome in assay [4] was inactive.

For `COc1cc(C(=O)NC(=S)N(CCc2ccccc2)CCc2ccccc2)cc(OC)c1OC`, the activation in assay [1] was 198% (active). Further, the potentiation was 104% (active) in assay [2] and 256% (active) in assay [3]. Also, in assay [4], the outcome was inactive.

As to `CSC(=S)N/N=C/c1ccc(N(C)C)cc1`, the result in assay [1], in assay [2], in assay [3] and in assay [4] was inactive.

Regarding `COC(=O)C1=C(C)Nc2nnnn2C1c1ccc(Cl)cc1Cl` (stereo not given), the result in assay [1], in assay [2], in assay [3] and in assay [4] was inactive.

Take `O=C(NCc1cccs1)C1CC(c2ccccc2O)=NO1` (stereo not given): the outcome in assay [1], in assay [2], in assay [3] and in assay [4] was inactive.

For `Cc1ccc(Nc2c([N+](=O)[O-])ccc3nonc23)c(C)c1`, the result in assay [1], in assay [2], in assay [3] and in assay [4] was inactive.

`C/C(=N\NC(=O)c1cccc(F)c1)c1ccc(Br)s1`: the outcome in assay [1], in assay [2], in assay [3] and in assay [4] was inactive.

For the compound `CCc1ccc(OCC(=O)Nc2ccc(S(=O)(=O)N3CCOCC3)cc2)cc1`, the outcome in assay [1], in assay [2], in assay [3] and in assay [4] was inactive.

As to `Cc1ccc(-n2[nH]c(C)c(/C=N/N3C(=O)c4cccc5cccc(c45)C3=O)c2=O)cc1`, the activation in assay [1] is 153% (active). For the same compound, the potentiation is 86% (active) in assay [2] and 225% (active) in assay [3]. Besides, in assay [4], the outcome was inactive.

For the compound `COc1cc2c3nnc(-c4ccccc4)c-3cn(Cc3ccc(F)cc3)c2cc1OC`, the result in assay [1], in assay [2], in assay [3] and in assay [4] was inactive.

For `COc1ccc(C(=O)c2ccc(OC)c(N)c2)cc1N`, the activation in assay [1] was 162% (active). Besides, the potentiation is 38.5% (active) in assay [2] and 178% (active) in assay [3]. Further, the result in assay [4] was inactive.

Consider `O=c1c2cc(Br)ccc2nc(-c2ccc([N+](=O)[O-])cc2)n1O`, for which the activation in assay [1] was 346% (active). Besides, the values for the potentiation in assay [2] and in assay [3] were 147% (active) and 410% (active), respectively. The outcome in assay [4] was inactive.

As to `CCCc1cc2c(=O)c(-c3ccccn3)c(C)oc2cc1O`, the outcome in assay [1], in assay [2], in assay [3] and in assay [4] was inactive.

With `Cc1ccc(N2C(=O)N3[C@H](c4ccc(F)cc4)[C@@H]4C(=O)N(C5CCCCC5)C(=O)[C@@H]4[C@]3(Cc3ccccc3)C2=O)cc1`, the outcome in assay [1], in assay [2], in assay [3] and in assay [4] was inactive.

In the case of `C=CCn1c(=S)[nH]c2ccc(Br)cc2c1=O`, the activation in assay [1] was 208% (active). The potentiation in assay [2] was 51% (active); in assay [3] it was 200% (active). Moreover, in assay [4], the outcome was inactive.

Take `O=C(Nc1cc(=O)[nH]c(=O)[nH]1)c1cccc(Br)c1`: the result in assay [1], in assay [2], in assay [3] and in assay [4] was inactive.

Consider `NC(=O)NC(=O)C[n+]1cccc(/C=N/O)c1`, for which the result in assay [1], in assay [2], in assay [3] and in assay [4] was inactive.

In the case of `Cc1ccc(-n2ncc3c(SCC(=O)NNC(=O)c4ccco4)ncnc32)cc1`, the outcome in assay [1], in assay [2], in assay [3] and in assay [4] was inactive.
